Experimental findings from ChEMBL document CHEMBL2385004, “Development of flavonoid-based inverse agonists of the key signaling receptor US28 of human cytomegalovirus” (J Med Chem, 2013) are described below.

The subject of assay [1] is CHO. Nature of the assay: Cytotoxicity against CHO cells after 48 hrs by MTS assay. In kind it is cell-based. Conditions: Cricetulus griseus. Put shortly: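 CHO cells plated at 10000 cells/mL and incubated overnight. Drug from DMSO stock added, final DMSO <1%. Incubated 48 h at 37 °C, 5% CO2, then MTS reagent for 4 h more. Absorbance read at 490 nm. Run in triplicate; IC50 taken from a plot of relative A490 vs drug concentration.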

The nature of assay [2]: Activation of MAPK signaling pathway in mock-transfected HEK293T cells at 10 uM after 20 to 24 hrs by luciferase-based Elk1 reporter gene assay relative to control. Particulars: Homo sapiens, HEK-293T. In kind it is cell-based. Put shortly:
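HEK293T cells transiently transfected with 0.1 μg Elk1, 5 μg Luc and empty pcDNA3 (PathDetect trans Elk1 system). After 5 h, washed, seeded at 20,000 cells/well in DMEM, 1% FBS, 2 mM L-glutamine, 1% pen-strep, 1% DMSO. Compound at 10 μM; 37 °C, 5% CO2, 20−24 h. Bright-Glo luminescence; % effect = 100% × (treated/1% DMSO control luminescence) − 100%.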

Assay [3] in a line: Inverse agonist activity at human cytomegalovirus US28 receptor transfected in HEK293T cells assessed as activation of MAPK signaling pathway at 10 uM after 20 to 24 hrs by luciferase-based Elk1 reporter gene assay relative to control. Format: cell-based. Conditions: Human betaherpesvirus 5, HEK-293T. The essentials:
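HEK293T transiently transfected with 0.1 μg Elk1, 5 μg Luc and 5 μg US28 vector (PathDetect trans Elk1), reading US28-driven MAPK/Elk1 signaling. After 5 h, seeded 20,000 cells/well in DMEM, 1% FBS, 2 mM L-glutamine, 1% pen-strep, 1% DMSO with compound; 37 °C, 5% CO2, 20−24 h. Bright-Glo luciferase luminescence vs no-compound control. Triplicates, 3−5 experiments; curves normalized, pooled, fitted by nonlinear regression.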

Assay [4] in a line: Inverse agonist activity at human cytomegalovirus US28 receptor transfected in HEK293T cells assessed as activation of MAPK signaling pathway after 20 to 24 hrs by luciferase-based Elk1 reporter gene assay. In kind it is cell-based, Human betaherpesvirus 5, HEK-293T. Put shortly:
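HEK293T cells transiently co-transfected with Elk1 (0.1 μg), Luc (5 μg) and US28 vector (5 μg); 5 h later washed, seeded at 20,000 cells/well in DMEM, 1% FBS, 2 mM L-glutamine, 1% penicillin-streptomycin, 1% DMSO with compound; 37 °C, 5% CO2, 20–24 h; BrightGlo luminescence. 3–5 experiments in triplicate, pooled normalized sigmoid fits give EC50 and efficacy.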

Where [5] appears, read: Human betaherpesvirus 5, HEK-293T, read-out: EC50.
Where [6] appears, read: Human betaherpesvirus 5, HEK-293T, read-out: pEC50 (converted).

The structures appear in SMILES notation. Calls of active or inactive are those of the source. No cut-off for these calls is given here.

`COc1ccc(Br)cc1-c1cc(=O)c2c(OCc3ccccc3)cccc2o1` came in with an IC50 in assay [1] of 96.6 µM. The Activity in assay [2] was -3%. Moreover, the Efficacy in assay [3] was -89%. Besides, the values for the EC50 in assay [4] (setting [5]) and in assay [4] (setting [6]) were 3.5 µM and 3.47 µM, respectively.
Consider `COc1ccc(Cl)cc1C1CC(=O)c2ccccc2O1` (stereo unspecified), for which, in assay [2], the Activity is -14%. In addition, the result in assay [3] was inactive.
As to `COc1ccc(Br)cc1/C=C/C(=O)c1c(O)cccc1OCc1ccccc1`, in assay [1], the IC50 turned out to be 8.1 µM. For the same compound, the EC50 entry in assay [4] (hek-293t) is given as “ND(toxic)”.
On to `COc1ccc(Br)cc1C1CC(=O)c2ccccc2O1` (stereo unspecified), for which inhibition in assay [1] was half-maximal at 67.9 µM (IC50). The Activity in assay [2] was -5%. Further, in assay [3], the result was inactive.
Consider `COc1ccccc1-c1cc(=O)c2c(O)cccc2o1`, for which, in assay [1], the concentration for half-maximal inhibition (IC50) was over 100 µM. Also, in assay [2], the Activity worked out at 2%. For the same compound, the result in assay [3] was inactive.
As for `COc1ccccc1-c1cc(=O)c2ccccc2o1`, in assay [1], inhibition was half-maximal at 64.8 µM (IC50). The Activity in assay [2] is 3%. The outcome in assay [3] was inactive.
Regarding `COc1ccccc1-c1cc(=O)c2c(OCc3ccccc3)cccc2o1`, inhibition in assay [1] was half-maximal at 17.5 µM (IC50). The Activity in assay [2] was -40%. The Efficacy in assay [3] is -49%. The EC50 in assay [4] (setting [5]) is 7.3 µM; in assay [4] (setting [6]), 7.24 µM.
In the same order, the values of `COc1ccc(I)cc1/C=C/C(=O)c1ccccc1O` are 6.7 µM, 100%, -94%, 5.5 µM and 5.5 µM.
Consider `COc1ccc(Br)cc1/C=C/C(=O)c1ccc2ccccc2c1O`, for which the IC50 in assay [1] is 15.6 µM. In addition, the Activity in assay [2] stood at 35%. Further, the Efficacy in assay [3] was -92%. The EC50 in assay [4] (setting [5]) is 2.9 µM; in assay [4] (setting [6]) it was 2.88 µM.
`COc1cc(OC)c(-c2oc3ccccc3c(=O)c2O)cc1Br` returned an IC50 in assay [1] of 18.3 µM. Also, in assay [2], the Activity was -17%. Besides, the result in assay [3] was inactive.
With `COc1ccc(Cl)cc1/C=C/C(=O)c1ccccc1O`, the IC50 in assay [1] was 8.4 µM. The Activity in assay [2] is -30%. Besides, in assay [3], the Efficacy is -58%. For the same compound, the EC50 in assay [4] (setting [5]) was 7.8 µM; in assay [4] (setting [6]), 7.76 µM.
The compound `COc1ccc(C)cc1-c1oc2ccccc2c(=O)c1O` had an IC50 in assay [1] of 54.6 µM. In addition, the Activity in assay [2] came to 0%. Besides, the Efficacy in assay [3] is -38%. Also, the EC50 in assay [4] (setting [5]) and in assay [4] (setting [6]) was 1.78 µM in each case.
As for `CCOc1ccc(Cl)cc1-c1oc2ccccc2c(=O)c1O`, the IC50 in assay [1] was over 100 µM. For the same compound, in assay [2], the Activity was -17%. Moreover, the Efficacy in assay [3] was -41%. Besides, the EC50 in assay [4] (setting [5]) was 0.31 µM; in assay [4] (setting [6]) it was 0.309 µM.
Take `CCOc1ccc(Cl)cc1/C=C/C(=O)c1ccccc1O`: the midpoint of inhibition in assay [1], the IC50, lay at 6.8 µM. Moreover, the Activity in assay [2] turned out to be 33%. Besides, the Efficacy in assay [3] is -76%. Further, the EC50 was 6.4 µM in assay [4] (setting [5]) and 6.46 µM in assay [4] (setting [6]).
The compound `COc1ccc(I)cc1-c1oc2ccccc2c(=O)c1O` showed an IC50 in assay [1] of 17.9 µM. Besides, the Activity in assay [2] is -23%. Besides, the outcome in assay [3] was inactive.
Consider `CCOc1ccc(Br)cc1-c1oc2ccccc2c(=O)c1O`, for which the IC50 in assay [1] stood at 13.5 µM. In addition, the Activity in assay [2] was -31%. Also, the Efficacy in assay [3] was -41%. In addition, the EC50 in assay [4] (setting [5]) was 0.8 µM; in assay [4] (setting [6]) it was 0.832 µM.
`COc1ccc(Br)cc1/C=C/C(=O)c1ccccc1O` came in with an IC50 in assay [1] of 8.7 µM. Besides, the Activity in assay [2] was -29%. In assay [3], the Efficacy is -44%. Further, the EC50 in assay [4] (setting [5]) was 7.8 µM; in assay [4] (setting [6]) it was 7.76 µM.
On to `COc1ccc(Br)cc1-c1oc2cccc(OC)c2c(=O)c1O`, for which half-maximal inhibition in assay [1] (IC50) required 17.3 µM. Moreover, in assay [2], the Activity was -1%. In addition, the result in assay [3] was inactive.
Turning to `COc1ccccc1/C=C/C(=O)c1ccccc1O`, the IC50 in assay [1] amounted to 25.5 µM. In assay [2], the Activity is 8%. Moreover, in assay [3], the Efficacy was found to be 67%. The figures for the EC50 in assay [4] (setting [5]) and in assay [4] (setting [6]) were 1.4 µM and 1.45 µM, respectively.
For `COc1ccc(Br)cc1-c1cc(=O)c2ccccc2o1`, in assay [1], the IC50 was over 100 µM. The Activity in assay [2] is -17%. In addition, the Efficacy in assay [3] was -55%. The EC50 in assay [4] (setting [5]) is 8.1 µM; in assay [4] (setting [6]), 8.13 µM.
In the case of `COc1cc(Br)cc(/C=C/C(=O)c2ccccc2O)c1OC`, the midpoint of inhibition in assay [1], the IC50, lay at 7.2 µM. For the same compound, the Activity in assay [2] is -42%. Besides, the Efficacy in assay [3] is -52%. Further, the EC50 was 6.7 µM in assay [4] (setting [5]) and 6.61 µM in assay [4] (setting [6]).
For the compound `COc1ccc(Br)cc1/C=C/C(=O)c1c(O)cccc1OC`, the IC50 in assay [1] turned out to be 6.1 µM. In addition, the Activity in assay [2] amounted to 290%. The Efficacy in assay [3] is -95%. The results for the EC50 in assay [4] (setting [5]) and in assay [4] (setting [6]) were 6 µM and 6.03 µM, respectively.
The compound `CCOc1ccc(Br)cc1/C=C/C(=O)c1ccccc1O` returned an IC50 in assay [1] of 7.2 µM. Further, in assay [2], the Activity was -3%. For the same compound, the Efficacy in assay [3] is -88%. Moreover, the values for the EC50 in assay [4] (setting [5]) and in assay [4] (setting [6]) were 5 µM and 5.01 µM, respectively.
In turn, `COc1ccc(Br)cc1-c1cc(=O)c2c(O)cccc2o1` displayed an IC50 in assay [1] of 75.2 µM. The Activity in assay [2] is -16%. Further, the outcome in assay [3] was inactive.
Turning to `COc1ccccc1/C=C/C(=O)c1c(O)cccc1OCc1ccccc1`, the EC50 entry in assay [4] (hek-293t) is listed as “ND(toxic)”.
In the case of `COc1ccccc1-c1oc2ccccc2c(=O)c1O`, in assay [1], the IC50 was over 100 µM. For the same compound, the Activity in assay [2] is -1%. The Efficacy in assay [3] is -19%. Further, the results for the EC50 in assay [4] (setting [5]) and in assay [4] (setting [6]) were 4.6 µM and 4.57 µM, respectively.
Take `COc1cc(Br)cc(-c2oc3ccccc3c(=O)c2O)c1OC`: the IC50 in assay [1] is over 100 µM. Further, the Activity in assay [2] is -28%. Further, in assay [3], the result was inactive.
Regarding `COc1ccc(Br)cc1-c1oc2ccccc2c(=O)c1O`, in assay [1], the IC50 came to 88.5 µM. Besides, the Activity in assay [2] was -11%. The result in assay [3] was inactive.
In the case of `COc1ccc(Cl)cc1-c1oc2ccccc2c(=O)c1O`, the IC50 in assay [1] came to 25 µM. Besides, in assay [2], the Activity worked out at 2%. Also, the Efficacy in assay [3] is -42%. Moreover, the EC50 in assay [4] (setting [5]) and in assay [4] (setting [6]) was 1.32 µM in each case.
`COc1cc(OC)c(/C=C/C(=O)c2ccccc2O)cc1Br` showed a concentration for half-maximal inhibition (IC50) in assay [1] of 16.9 µM. Moreover, the Activity in assay [2] amounted to 5%. In assay [3], the Efficacy is -55%. The EC50 in assay [4] (setting [5]) and in assay [4] (setting [6]) was 4.9 µM throughout.
In assay [1], `COc1ccc(C)cc1/C=C/C(=O)c1ccccc1O` displayed a 50% inhibitory concentration (IC50) of 14.2 µM. In assay [2], the Activity is -4%. Also, the Efficacy in assay [3] was 52%. Moreover, in assay [4] (setting [5]), the EC50 was 10 µM.
